APJ agonist: APJ receptor agonism. hit rate 0.11% among 330,000. P35414. CHO-K1 APJ PathHunter beta-arrestin, luminescence; 0% DMSO wells, 100% apelin. activation, % at 20 µM;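 active means activation more than six SD over the plate average, tested at 20 µM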
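Assay system: CHO-K1 APJ beta-arrestin complementation cell line / Compound: single test compound dose, 20 µM final, 1% DMSO / Times: overnight seeding, 90 min compound at 25 °C, 1 h detection / Technique: beta-gal luminescence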
APJ antagonist: blocks the human apelin receptor APJ; P35414; hit rate 0.32% among 330,000; inhibition, % at 20 µM; CHO-K1 APJ beta-arrestin complementation, luminescence;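 active means inhibition above about 40% at 20 µM, limit read from the data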;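 further: cells challenged with 10 nM apelin-13 agonist together with compound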
CCR6 antag: blocks CCL20-driven beta-arrestin recruitment at human CCR6 | P51684 | CHO-K1 CCR6 PathHunter beta-arrestin, luminescence, CCL20-stimulated | inhibition, % at 20 µM | hit rate 0.49% among 340,000 | AID 493098;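 active means compounds whose inhibition of the agonist-driven luminescence signal at 20 µM reaches about 50%, limit read from the data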;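 further: cells stimulated with CCL20 at 14 nM final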
Target sequence (P51684 whole entry, looked up): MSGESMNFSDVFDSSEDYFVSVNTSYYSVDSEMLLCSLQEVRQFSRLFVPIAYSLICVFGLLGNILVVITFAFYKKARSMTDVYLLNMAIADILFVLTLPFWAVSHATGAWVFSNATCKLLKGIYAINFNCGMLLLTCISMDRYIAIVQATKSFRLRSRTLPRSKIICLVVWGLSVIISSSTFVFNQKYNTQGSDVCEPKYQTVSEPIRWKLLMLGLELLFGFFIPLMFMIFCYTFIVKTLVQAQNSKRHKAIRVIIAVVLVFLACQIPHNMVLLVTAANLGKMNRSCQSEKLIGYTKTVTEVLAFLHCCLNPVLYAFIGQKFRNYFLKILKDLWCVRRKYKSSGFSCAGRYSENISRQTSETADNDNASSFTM
HTR2A ag: mouse HTR2A agonism via beta-arrestin recruitment; AID 624169; activation, % at 7.6 µM; CHO-K1 mHTR2A beta-arrestin complementation, luminescence; percent of 30 µM serotonin response; hit rate 0.66% among 360,000;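 active means activation above a run cutoff, the mean activation of all tested compounds plus 3 SD, cut at about 14% in these data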
EBI2 antag: antagonists of human EBI2 receptor. P32249. EBI2 beta-arrestin recruitment, luminescence, 7a,25-OHC stimulated. inhibition, % at 5 µM. hit rate 0.81% among 360,000. AID 651636; in the data active means inhibition above about 38%;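 further: enzyme fragment complementation signal reports receptor beta-arrestin coupling in cells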
CXCR6 inh: inhibitors of human CXCR6 receptor. CHO-K1 PathHunter CXCR6 beta-arrestin, luminescence. inhibition, % at 20 µM. hit rate 0.36% among 360,000. AID 602244; in the data active means inhibition above about 34%, passing the limit was not always enough;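 further: antagonist mode with CXCL16 agonist at 10 nM final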
CXCR6 confirm: CXCR6 antagonism confirmation, single concentration. inhibition, % at 20 µM. shares compounds with CXCR6 inh. AID 602409. hit rate 65% among 700. CHO-K1 CXCR6 PathHunter beta-arrestin, luminescence;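 active means mean inhibition over four retests above 40%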;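 further: receptor stimulated with 10 nM CXCL16 agonist; beta-galactosidase fragment complementation upon beta-arrestin recruitment to receptor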
Hits are given with their value. Most compounds without a hit are left out; they make up all but 2.1% or so of the library.

Results for COc1ccc(-c2nc3c(c(=O)[nH]c(=O)n3Cc3ccccc3)n2C)cc1 ?
APJ agonist: inactive; APJ antagonist: inactive; CCR6 antag: inactive; HTR2A ag: inactive; EBI2 antag: inactive; CXCR6 inh: inactive

Results for O=C(/C=C/c1ccc(Cl)cc1)N(c1ccccn1)C1CCCCC1 ?
APJ agonist: inactive; APJ antagonist: inactive; CCR6 antag: inactive; HTR2A ag: inactive; EBI2 antag: inactive; CXCR6 inh: 59; CXCR6 confirm: inactive

Results for COc1ccc(-c2cc(=O)n(-c3ccc([N+](=O)[O-])cc3)[nH]2)cc1 ?
APJ agonist: inactive; APJ antagonist: inactive; CCR6 antag: inactive; HTR2A ag: inactive; EBI2 antag: inactive; CXCR6 inh: 41; CXCR6 confirm: inactive

What do the screens show for `CCCCN(C(=O)c1ccc2c(c1)S(=O)(=O)N=C1CCCCCN12)c1c(N)n(CC(C)C)c(=O)[nH]c1=O`?
CCR6 antag: inactive; HTR2A ag: inactive; EBI2 antag: inactive; CXCR6 inh: inactive

Results for CC(CCc1ccccc1)NC(=S)NC(=O)c1ccco1 (stereo unspecified) ?
APJ agonist: inactive; APJ antagonist: inactive; CCR6 antag: inactive; HTR2A ag: inactive; EBI2 antag: inactive; CXCR6 inh: inactive

Results for O=C(Cc1ccc(NC(=O)C2CCCN(C(=O)C3CCCCC3)C2)cc1)Nc1cccc(C(=O)N2CCCC2)c1 (stereo unspecified) ?
CCR6 antag: inactive; HTR2A ag: inactive; EBI2 antag: inactive; CXCR6 inh: 91; CXCR6 confirm: inactive

What do the screens show for `Cc1ccc(Cc2cnc(N3C(=N)SC(C)C3=O)s2)cc1` (stereo unspecified)?
APJ agonist: inactive; APJ antagonist: inactive; HTR2A ag: inactive; EBI2 antag: inactive; CXCR6 inh: 53; CXCR6 confirm: 70

How did Cn1c(=O)c2c(nc(SCC(=O)c3cccs3)n2Cc2ccc(F)cc2)n(C)c1=O do in these assays?
APJ agonist: inactive; APJ antagonist: inactive; CCR6 antag: inactive; HTR2A ag: inactive; EBI2 antag: inactive; CXCR6 inh: inactive

Results for O=C(Nc1nc(-c2ccccc2)c(-c2ccccc2)o1)c1ccc(F)cc1 ?
APJ agonist: inactive; APJ antagonist: inactive; HTR2A ag: inactive; EBI2 antag: inactive; CXCR6 inh: 41; CXCR6 confirm: inactive

Results for Cc1cccc(C(=O)NCC(=O)N2CCCC2)c1 ?
APJ agonist: inactive; APJ antagonist: inactive; CCR6 antag: inactive; HTR2A ag: inactive; EBI2 antag: inactive; CXCR6 inh: 40.3; CXCR6 confirm: inactive

What do the screens show for `C=CCSC1=N/C(=C\c2cc(OCC)c(OC(C)=O)c([N+](=O)[O-])c2)C(=O)S1`?
APJ agonist: inactive; APJ antagonist: inactive; CCR6 antag: 53; HTR2A ag: inactive; EBI2 antag: inactive; CXCR6 inh: 46; CXCR6 confirm: 54

What do the screens show for `O=C1C[C@H]2CCCCC(=O)N3CC[C@@H](C1)[C@@H]23`?
CCR6 antag: inactive; HTR2A ag: inactive; EBI2 antag: inactive; CXCR6 inh: inactive

How did O=C(CNC(=O)c1ccc(Cl)cc1)NCc1ccccn1 do in these assays?
APJ agonist: inactive; APJ antagonist: inactive; CCR6 antag: inactive; HTR2A ag: inactive; EBI2 antag: inactive; CXCR6 inh: inactive

What do the screens show for `Cc1cccc(COc2ccc(/C=N/NC(=O)c3nnn(-c4nonc4N)c3C)cc2)c1`?
APJ agonist: inactive; APJ antagonist: inactive; CCR6 antag: inactive; HTR2A ag: inactive; EBI2 antag: inactive; CXCR6 inh: inactive

What do the screens show for `COc1ccccc1OCCNC(=O)C(c1ccccc1)c1ccccc1`?
APJ agonist: inactive; APJ antagonist: inactive; CCR6 antag: inactive; HTR2A ag: inactive; EBI2 antag: inactive; CXCR6 inh: inactive

What do the screens show for `O=C(Nc1ccccc1Oc1ccccc1)[C@@H]1O[C@H](CO)[C@H](O)[C@H](O)[C@H]1O`?
HTR2A ag: inactive; EBI2 antag: inactive; CXCR6 inh: 57; CXCR6 confirm: 71

How did O=C(NC(=S)N(Cc1ccccc1)Cc1ccccc1)c1ccccc1F do in these assays?
APJ agonist: inactive; APJ antagonist: inactive; CCR6 antag: inactive; HTR2A ag: inactive; EBI2 antag: inactive; CXCR6 inh: 36; CXCR6 confirm: inactive

Screening results (PubChem)
